Results as given in ChEMBL document CHEMBL4513216, “Probing the Open Global Health Chemical Diversity Library for Multistage-Active Starting Points for Next-Generation Antimalarials” (ACS Infect Dis, 2020).

Assay: Toxicity liver stage against HepG2, at 10uM
Type: cell-based
Set-up: test concentration 10 uM, cell line HepG2-A16-CD81EGFP
Conditions: human, HepG2-A16-CD81EGFP cells; read-out: INHIBITION
Summary of the method: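 Uninfected HepG2-A16-CD81EGFP cells, 3 × 10^3 per well, 1536-well, plated on prespotted compound at 10 μM final, parasite-free screening media added to match infected plates; puromycin 10 μM positive, DMSO 0.5% negative; run in parallel with 48 h PbLuc assay at 37 °C, 5% CO2; viability by CellTiter-Glo luminescence, normalized to controls.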

Row | Compound | cytotoxicity at 10 µM
1 | Cc1ncc(CN(C)Cc2nc3cc(Cl)ccc3n2C)s1 | -42.9%
2 | CCCc1nc2c(c(C)c(C)n2Cc2cccnc2)c(N)c1CC | 15%
3 | CCC(C)NC(=O)c1snnc1-c1ccc(OC)cc1 (stereo not given) | 6.93%
4 | Cn1ccc2c(NC(=O)Cn3ncc4c(c3=O)CCCC4)cccc21 | 2.33%
5 | CC(C)C1SCC(=O)Nc2c1c(O)nn2C1CCCCC1 (stereo not given) | 2.42%
6 | O=C(C1=COCCO1)N1CC(Oc2nc3c(Cl)cccc3s2)C1 | 38.2%
7 | O=C(NCc1ccccc1)N1CCC(Oc2ncccc2Br)CC1 | 18.3%
8 | Cc1csc(C(=O)N2CC(S(=O)(=O)C3CCCCC3)C2)c1 | -2.83%
9 | O=C(c1cnccn1)N1C[C@@H](c2ccccc2)[C@@]2(CCNC2=O)C1 | -1.59%
10 | CCN(C)C(=O)c1cnc(-c2noc3cc(N4CCCCC4)ccc23)s1 | 48.6%
11 | CCOCC1c2c(ncn2C(C)C)CCN1C(=O)C1CC1 (stereo not given) | 10.5%
12 | Cc1ccc(C(=O)N2C[C@@H]3CN(c4ncccn4)C[C@@H]3C2)cn1 | 6.86%
13 | O=C(NC1CC1)c1cc2c(nc1O)CC(c1cccs1)CC2=O (stereo not given) | 86.1%
14 | CSC1=Nc2c(cnn2-c2ccccc2)C2=NCCCN12 | 8.85%
15 | CCn1cc(CNC(=O)c2nn(CC)cc2Br)cn1 | 47.1%
16 | Cn1nc(C(=O)NCc2cccnc2)c2c1CCS(=O)(=O)C2 | 6.09%
17 | c1cnc(N2CCC(c3csc(Nc4cnccn4)n3)CC2)nc1 | 34%
18 | Fc1cccc(Nc2nc(N3CCCC3)nc3c2CNCC3)c1 | -18%
19 | NCC(=O)N1CCC(c2cccc(Oc3ccccc3)n2)CC1 | 9.43%
20 | CSc1ccc(CN2C[C@@H]3CC[C@@](O)(c4ccc(C)cn4)[C@@H]3C2)cc1 | -15.7%
21 | CC(C)C1=NOC2(CCN(Cc3c[nH]c4ccccc34)CC2)C1 | 3.46%
22 | CC(C)CSCCN1CCCN(S(C)(=O)=O)CC1 | -8.17%

Row | Compound | cytotoxicity at 10 µM
23 | CCN(CC)c1ncc(Cl)c(C(=O)NC2CCc3nccn3C2)n1 (stereo not given) | -49.5%
24 | COc1ccc(CNCCC(=O)N2CCc3sccc3C2)cc1O | 4.48%
25 | CC(C)(C)NC(=O)CN1CCCNCC1 | -145%
26 | CN(Cc1ccccc1F)Cc1cc2c(cc1Br)OCCO2 | -139%
27 | CC(C)(C)n1ncc(NCCc2ccccc2C(F)(F)F)c(Cl)c1=O | 57%
28 | CC(C)c1nnc(NC(=O)Cc2csc(-c3nnc[nH]3)n2)s1 | -47.2%
29 | Cc1c(CS(C)(=O)=O)cccc1NCCCC1CCCC1 | 17.5%
30 | Cc1nc(CN2CCc3c(nc(C4CC4)n3C)C2)nc2ccccc12 | 7.36%
31 | CN(CC(=O)Nc1nc2c(s1)CCCCCC2)C(=O)c1ccco1 | 37.9%
32 | O=C(NC1CCC(N2C(=O)CCC2=O)CC1)c1c[nH]c2ccccc12 (stereo not given) | -2.06%
33 | Cc1c(CN2CCCC(C(=O)Nc3ccccc3)C2)cc(C#N)n1C (stereo not given) | 6.75%
34 | Cc1nn(C)c(NC(=O)C2SCCc3ccccc32)c1C (stereo not given) | 45.8%
35 | CCC(CNC(=O)c1c(C)nn(C)c1OC)Oc1ccccc1 (stereo not given) | -4.89%
36 | Cc1nc(CN2CCN(C(=O)CCc3cccc(Cl)c3)CC2)no1 | 2.93%
37 | O=S(=O)(c1ccc(Cl)cc1)N1CCN(CCCn2ccnc2)CC1 | -6.18%
38 | CN1CCN(c2cc(CNCc3cccc4c3OCO4)ccn2)CC1 | -5.31%
39 | Cc1nc(C)n(CC2CCCN2CC(=O)N(C)Cc2ccc(C)o2)n1 (stereo not given) | 8.52%
40 | CCSc1cc(C(=O)NCc2ccc(C(=O)NC)cc2)ccn1 | 32.6%
41 | Clc1cc(CN2CCCC(Cn3cncn3)C2)c2ncccc2c1 (stereo not given) | 6.64%
42 | CN(Cc1cccc(F)c1)C(=O)CN1CCCC(Cn2cncn2)C1 (stereo not given) | 4.64%
43 | O=S(=O)(N1CCOCC1)N1CCc2sccc2C1 | -92.3%
44 | CC(C)(C)CC(=O)NC(C)(C(N)=O)c1cccc(Cl)c1 (stereo not given) | 11.5%

Row | Compound | cytotoxicity at 10 µM
45 | c1ccc(N2CCCC2)c(NCc2ccncc2)c1 | -0.289%
46 | CCN1CCN(c2ccc(C(=O)NCCOC)cc2F)CC1 | 1.12%
47 | CN1CCN(C2CCN(c3cnc4ccccc4n3)CC2)C1=O | 27.4%
48 | NC(=O)c1cccc(CCNCc2cnc(-c3cccs3)s2)c1 | 2.49%
49 | Cc1ccc2cc(C(=O)NCCN3CCS(=O)(=O)CC3)c(C)nc2c1 | 10.5%
50 | CCS(=O)(=O)c1ccc(CNc2c(Cl)cccc2C#N)cc1 | -50.6%
51 | O=C(NCc1nnc2n1CCC2)N1CCC2(CCCCC2)CC1 | 11%
52 | Cc1cc(CN2CC[C@H]3C[C@H](c4nc(C5CC5)cs4)O[C@@H]3C2)no1 | -97.6%
53 | Cc1nc(-c2ccccc2)nc2c1CCN(Cc1nccn1C)CC2 | -118%
54 | CC(=O)NCC(=O)N1CCN(Cc2ccncc2)c2ncccc2C1 | -90.3%
55 | Cc1cccc(CN2CC[C@H]3C[C@@H](C)O[C@@H]3C2)n1 | -65.5%
56 | COc1cc(N2CC[C@H](O)[C@@H]2Cc2ccccc2)ncn1 | -75%
57 | CC(C)Nc1ncnc2c1CCN(C(=O)N1CCOCC1)CC2 | -74%
58 | CC[C@@H](C)[C@@H](N)C(=O)Nc1cccc(-c2cnc(N(C)C)nc2)c1 | -4.78%
59 | Nc1cc(N2CCCC(CO)(Cc3ccccc3F)C2)nc(N)n1 (stereo not given) | 12.8%
60 | Cn1cnc2cc(C(=O)N3CCN(CCO)[C@@H]4CS(=O)(=O)C[C@@H]43)ccc21 | 2.74%
61 | Cc1ccccc1N1CCCN(C(=O)CCCn2ccnc2C)CC1 | -3.3%
62 | COc1ccc2c(c1)OCC(Cc1ccc(N)nc1C)C2 (stereo not given) | 21.8%
63 | CS(=O)(=O)N1C[C@H]2CNC[C@@]2(C(=O)NCCCc2ccccc2)C1 | 0.334%
64 | COC(=O)N1CCC2(CC1)N=C(CCC(C)C)NC2=O | -2.77%
65 | Fc1ccccc1Cc1noc(CN2CCC(N3CCSCC3)CC2)n1 | -6.47%
66 | Cc1n[nH]c(C)c1CCNC(=O)C1CCCN(CC(N)=O)C1 (stereo not given) | -0.653%

Row | Compound | cytotoxicity at 10 µM
67 | Cc1cc(N(C)CCCn2cccn2)nc(N)n1 | 0.423%
68 | CCCc1cnc(C)nc1N1CCC(Cc2ccc(CO)cc2)C1 (stereo not given) | -2.36%
69 | Cc1nc2cc(OCc3nc(C(=O)NC(C)(CO)CO)co3)ccc2s1 | 47.6%
70 | FC(F)(F)c1ccccc1CCC1CCCN(Cc2cscn2)C1 (stereo not given) | 2.28%
71 | COCc1noc(-c2ccc(N3CCC[C@H]3CO)nc2)n1 | -8.26%
72 | Cc1noc(-c2ccc(N3CCC(C(=O)N4CCCC4)CC3)nc2)n1 | 6.5%
73 | O=C1CCCN1CCCC(=O)N1CCCCC1c1ccc(F)cc1 (stereo not given) | -43.2%
74 | Cc1cccc(C(C)C)c1NC(=O)CN(C)C(C)c1nccs1 (stereo not given) | -129%
75 | Fc1ccccc1CN1CCCC2(CCN(c3ncccn3)C2)C1 (stereo not given) | -104%
76 | COc1ccnc(CN2CCCC(CCc3ccccc3)C2)c1OC (stereo not given) | 0.979%
77 | O=C(c1n[nH]cc1Cl)N1CCOC(Cc2cccc(C(F)(F)F)c2)C1 (stereo not given) | 4.19%
78 | CC(C)C1CN(C(=O)c2cc(=O)[nH]c(=O)[nH]2)CCCN1CC1CC1 (stereo not given) | -2.42%
79 | COCCCN1C(=O)CC[C@H]2CN(Cc3cc4ccccc4o3)CC[C@H]21 | 23.8%
80 | Cc1cc(C(F)(F)F)nc(N2CCN(Cc3nccn3C)CC2)n1 | -4.28%
81 | CNc1cc(C)nc(N2Cc3cnn(Cc4ccc(F)cc4)c3C2)n1 | 4.03%
82 | Cc1cc(N(C)Cc2cc(C(C)(C)C)n[nH]2)nc(-c2cccnc2)n1 | 19.9%
83 | O=C(Cc1cccs1)N1CCCC(CNS(=O)(=O)Cc2ccccc2)C1 (stereo not given) | 5.78%
84 | Cc1nonc1CN(C)c1nc(-c2ccco2)nc2c1CCN(C)CC2 | -0.274%
85 | CN(CC1CCN(c2ccccc2)C1)c1ccc(Cn2ccnc2)cn1 (stereo not given) | -142%
86 | Cc1nc(N)cc(N2CCCC(COc3cccc(F)c3)C2)n1 (stereo not given) | -1.53%
87 | O=C(CCn1cc(Cl)cn1)N1CCC2(CC1)[C@H](O)C[C@@H]2OCCO | 19.6%
88 | COCCN(Cc1ccccc1C)c1nc(C)nc2oc(C)nc12 | -51.8%

Row | Compound | cytotoxicity at 10 µM
89 | CC(=O)c1cnc(NCC2OCCc3ccccc32)nc1C (stereo not given) | -48.9%
90 | CCC(C)c1ccc(NC(=O)C2CCN(C(=O)N(C)C)CC2)cc1 (stereo not given) | -7.29%
91 | Cc1cnc(C)c(N2CCN(CCCc3ccncc3)CC2)n1 | -15.4%
92 | COCCCC1(CO)CCCN(Cc2nccs2)C1 (stereo not given) | 2.43%
93 | COc1ccc(Oc2ncccc2F)cc1CN1CCCC1 | 2.09%
94 | O=C1CC2(CCN(CCCF)CC2)CN1Cc1cc(F)cc(F)c1 | 16.3%
95 | Cn1ccc(C(=O)N2CCCC(Cc3cccc4ncccc34)C2)n1 (stereo not given) | 22.1%
96 | c1cc(OCc2ccc3c(c2)OCO3)ccc1CNC1CC1 | 4.7%
97 | CN(C)c1ccc(CNC2=NCCCN2)cc1 | -39.9%
98 | c1cc2nccc(CC3CCCN(Cc4c[nH]cn4)CC3)c2cn1 (stereo not given) | -5.11%
99 | Cc1cccc(CN2CCc3c(COCC(=O)N(C)C)nn(C)c3C2)n1 | -120%
100 | Cc1ccc(N2CC[C@H]3CN(C(=O)c4ccn(C)n4)C[C@H]3C2)nn1 | -102%
101 | Cn1ccnc1NC[C@@H]1CCC[C@@H]2CN(CC3CC3)C[C@@H]21 | 16%
102 | c1ccc(N2CCOC3(CCCN(c4ncccn4)C3)C2)nc1 (stereo not given) | -103%
103 | O=S1(=O)c2ccccc2C2(CCN(Cc3cccnc3)C2)N1CC1CC1 (stereo not given) | -68.7%
104 | c1ccc(-c2cc(CNCCCC3CCOC3)c3nnnn3c2)cc1 (stereo not given) | -22.3%
105 | NCc1ccc(OC(F)F)cc1OC(F)F | -43%
106 | Cc1n[nH]c2ncc(CNC3CCCN(c4ncccn4)C3)cc12 (stereo not given) | 23.6%
107 | O=C(NCc1cccnc1)[C@H]1CC[C@@H]2[C@@H](CCN2c2ncccn2)O1 | -82.2%
108 | O=C(c1ccoc1)N1CCC2(CC1)COC(COc1ccccn1)C2 (stereo not given) | -123%
109 | O=C1CCCC2=Nc3nonc3NC(c3cc(Cl)ccc3F)C12 (stereo not given) | 35.5%
110 | CS(=O)(=O)c1ccc(CN2C[C@@H]3CC[C@H]2CN(c2ncccn2)C3)cc1 | 0.345%
